Results taken from ChEMBL document CHEMBL4043235, “Design, semisynthesis and potent cytotoxic activity of novel 10-fluorocamptothecin derivatives” (Bioorg Med Chem Lett, 2017).

Legend:
Type in all cases: functional, cell-based
[1] = tested on: KB; test: Cytotoxicity against human KB cells after 72 hrs by SRB assay
Method in brief: (§1)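 Cells seeded at 3–5 × 10^3 per well in RPMI-1640 with 10% FBS holding various sample concentrations. Exposure 72 h. Attached cells fixed with cold 50% trichloroacetic acid for 30 min, then stained with 0.04% SRB for 30 min. Bound dye solubilized in 10 mM Tris-base, absorbance read at 515 nm. Three or more experiments; IC50 given as mean with standard deviation.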

[2] = Cytotoxicity against human KBVIN cells after 72 hrs by SRB assay; method in brief: as §1
[3] = tested on: MDA-MB-231; test: Cytotoxicity against human MDA-MB-231 cells after 72 hrs by SRB assay; conditions: MDA-MB-231, 72 h; method in brief: as §1
[4] = tested on: MCF7; test: Cytotoxicity against human MCF7 cells after 72 hrs by SRB assay; conditions: MCF7, 72 h; method in brief: as §1
[5] = tested on: A549; test: Cytotoxicity against human A549 cells after 72 hrs by SRB assay; conditions: A549, 72 h; method in brief: as §1

| SMILES | IC50 [1] [nM] | IC50 [2] [nM] | IC50 [3] [nM] | IC50 [4] [nM] | IC50 [5] [nM] |
| --- | --- | --- | --- | --- | --- |
| CC[C@@]1(OC(=O)CN/C(Cc2ccc(OC)cc2)=N/S(=O)(=O)c2ccc(C)cc2)C(=O)OCc2c1cc1n(c2=O)Cc2cc3cc(F)ccc3nc2-1 | 280 | 497 | 601 | 649 | 62.2 |
| CC[C@@]1(O)C(=O)OCc2c1cc1n(c2=O)Cc2cc3cc(F)ccc3nc2-1 | 185 | 2950 | 579 | 431 | 58.6 |
| CC[C@@]1(O)C(=O)OCc2c1cc1n(c2=O)Cc2cc3c(CN(C)C)c(O)ccc3nc2-1 [TOPOTECAN] | 102 |  | 773 | 666 | 112 |
| CCc1c2c(nc3ccc(F)cc13)-c1cc3c(c(=O)n1C2)COC(=O)[C@@]3(CC)OC(=O)CN/C(Cc1ccc(OC)cc1)=N/S(=O)(=O)c1ccc(C)cc1 | 47 | 99.2 | 238 | 80.8 | 8.72 |
| CCc1c2c(nc3ccc(OC(=O)N4CCC(N5CCCCC5)CC4)cc13)-c1cc3c(c(=O)n1C2)COC(=O)[C@]3(O)CC [IRINOTECAN] | 7990 | > 20000 | 15600 |  |  |
| CCc1c2c(nc3ccc(F)cc13)-c1cc3c(c(=O)n1C2)COC(=O)[C@]3(O)CC | 69.6 | 67 | 319 | 76.9 | 9.91 |
